Measurements from ChEMBL document CHEMBL1132356, “Structural modification of Fas C-terminal tripeptide and its effects on the inhibitory activity of Fas/FAP-1 binding” (J Med Chem, 1999).
One block for each compound: values may come before it. Starred links: 1 amine or outer side, 2 acyl side, 3 side chain; linkers in the order of their positions; H or OH if unused. Non-standard residues stand in square brackets, D forms with d. Residues, ends and D or L forms follow the SMILES beside them. *: point of attachment. Sta = CC(C)C[C@H](N)[C@@H](O)CC(=O)O; tBuAla = CC(C)(C)C[C@H](N)C(=O)O; NMeL = CN[C@@H](CC(C)C)C(=O)O; Chg = N[C@H](C(=O)O)C1CCCCC1; Phg = N[C@H](C(=O)O)c1ccccc1; Tle = CC(C)(C)[C@H](N)C(=O)O; NMeS = CN[C@@H](CO)C(=O)O; hSer = N[C@@H](CCO)C(=O)O; Nva = CCC[C@H](N)C(=O)O; Abu = CC[C@H](N)C(=O)O; Aib = CC(C)(N)C(=O)O; CO = O=C([*:1])[*:2]; Bz = O=C(c1ccccc1)*; NHPh = c1ccc(N*)cc1; Bn = c1ccc(C*)cc1

How the values were obtained:
[1] = Compound (50 mM) was tested in vitro for inhibitory potency against Fas-associated phosphatase-1 binding from HFAP-10cDNA subcloned into the bluescript vector pSK-II(Stratagene)
Method in brief: (§1)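 ³⁵S-labeled protein incubated 16 h at 4 °C with peptide and GST-Fas immobilized on beads, in pH 8.0 Tris/NaCl buffer with DTT, EDTA, 1.1% NP-40 and protease inhibitors. After four washes, bead-bound radioactivity was counted by scintillation. Specific binding is Fas binding minus FasΔ15 binding. % inhibition = 100 − (specific binding with peptide / without peptide × 100).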

[2] = Compound (30 mM) was tested in vitro for inhibitory potency against Fas-associated phosphatase-1 binding from HFAP-10cDNA subcloned into the bluescript vector pSK-II(Stratagene); settings: in the assay text read “30 µM” for “30 mM”; method in brief: as §1
[3] = molecular target: Tyrosine-protein phosphatase non-receptor type 13 (Homo sapiens) (UniProt Q12923); test: In vitro inhibition of Fas-associated phosphatase-1 binding from HFAP-10cDNA subcloned into bluescript vector; set-up: concentration or dose not given beside the values; settings: concentration not given here
Method in brief: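 35S-labeled FAP-1 incubated 16 h at 4 °C with peptide and GST-Fas fusion protein on glutathione beads in 150 mM NaCl, 50 mM Tris pH 8.0, 5 mM DTT, 2 mM EDTA, 1.1% NP-40, protease inhibitors. After four washes, bead-bound radioactivity counted by scintillation. Specific binding is Fas minus Fas∆15 binding. % inhibition = 100 − (specific binding with peptide / without peptide × 100).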

[4] = Compound (100 mM) was tested in vitro for inhibitory potency against Fas-associated phosphatase-1 binding from HFAP-10cDNA subcloned into the bluescript vector pSK-II(Stratagene); method in brief: as §1
[5] = Compound (10 mM) was tested in vitro for inhibitory potency against Fas-associated phosphatase-1 binding from HFAP-10cDNA subcloned into the bluescript vector pSK-II(Stratagene); settings: in the assay text read “10 uM” for “10 mM”; method in brief: as §1

Sequence of Tyrosine-protein phosphatase non-receptor type 13 (Homo sapiens) (Q12923 whole entry, the tested form may be a part): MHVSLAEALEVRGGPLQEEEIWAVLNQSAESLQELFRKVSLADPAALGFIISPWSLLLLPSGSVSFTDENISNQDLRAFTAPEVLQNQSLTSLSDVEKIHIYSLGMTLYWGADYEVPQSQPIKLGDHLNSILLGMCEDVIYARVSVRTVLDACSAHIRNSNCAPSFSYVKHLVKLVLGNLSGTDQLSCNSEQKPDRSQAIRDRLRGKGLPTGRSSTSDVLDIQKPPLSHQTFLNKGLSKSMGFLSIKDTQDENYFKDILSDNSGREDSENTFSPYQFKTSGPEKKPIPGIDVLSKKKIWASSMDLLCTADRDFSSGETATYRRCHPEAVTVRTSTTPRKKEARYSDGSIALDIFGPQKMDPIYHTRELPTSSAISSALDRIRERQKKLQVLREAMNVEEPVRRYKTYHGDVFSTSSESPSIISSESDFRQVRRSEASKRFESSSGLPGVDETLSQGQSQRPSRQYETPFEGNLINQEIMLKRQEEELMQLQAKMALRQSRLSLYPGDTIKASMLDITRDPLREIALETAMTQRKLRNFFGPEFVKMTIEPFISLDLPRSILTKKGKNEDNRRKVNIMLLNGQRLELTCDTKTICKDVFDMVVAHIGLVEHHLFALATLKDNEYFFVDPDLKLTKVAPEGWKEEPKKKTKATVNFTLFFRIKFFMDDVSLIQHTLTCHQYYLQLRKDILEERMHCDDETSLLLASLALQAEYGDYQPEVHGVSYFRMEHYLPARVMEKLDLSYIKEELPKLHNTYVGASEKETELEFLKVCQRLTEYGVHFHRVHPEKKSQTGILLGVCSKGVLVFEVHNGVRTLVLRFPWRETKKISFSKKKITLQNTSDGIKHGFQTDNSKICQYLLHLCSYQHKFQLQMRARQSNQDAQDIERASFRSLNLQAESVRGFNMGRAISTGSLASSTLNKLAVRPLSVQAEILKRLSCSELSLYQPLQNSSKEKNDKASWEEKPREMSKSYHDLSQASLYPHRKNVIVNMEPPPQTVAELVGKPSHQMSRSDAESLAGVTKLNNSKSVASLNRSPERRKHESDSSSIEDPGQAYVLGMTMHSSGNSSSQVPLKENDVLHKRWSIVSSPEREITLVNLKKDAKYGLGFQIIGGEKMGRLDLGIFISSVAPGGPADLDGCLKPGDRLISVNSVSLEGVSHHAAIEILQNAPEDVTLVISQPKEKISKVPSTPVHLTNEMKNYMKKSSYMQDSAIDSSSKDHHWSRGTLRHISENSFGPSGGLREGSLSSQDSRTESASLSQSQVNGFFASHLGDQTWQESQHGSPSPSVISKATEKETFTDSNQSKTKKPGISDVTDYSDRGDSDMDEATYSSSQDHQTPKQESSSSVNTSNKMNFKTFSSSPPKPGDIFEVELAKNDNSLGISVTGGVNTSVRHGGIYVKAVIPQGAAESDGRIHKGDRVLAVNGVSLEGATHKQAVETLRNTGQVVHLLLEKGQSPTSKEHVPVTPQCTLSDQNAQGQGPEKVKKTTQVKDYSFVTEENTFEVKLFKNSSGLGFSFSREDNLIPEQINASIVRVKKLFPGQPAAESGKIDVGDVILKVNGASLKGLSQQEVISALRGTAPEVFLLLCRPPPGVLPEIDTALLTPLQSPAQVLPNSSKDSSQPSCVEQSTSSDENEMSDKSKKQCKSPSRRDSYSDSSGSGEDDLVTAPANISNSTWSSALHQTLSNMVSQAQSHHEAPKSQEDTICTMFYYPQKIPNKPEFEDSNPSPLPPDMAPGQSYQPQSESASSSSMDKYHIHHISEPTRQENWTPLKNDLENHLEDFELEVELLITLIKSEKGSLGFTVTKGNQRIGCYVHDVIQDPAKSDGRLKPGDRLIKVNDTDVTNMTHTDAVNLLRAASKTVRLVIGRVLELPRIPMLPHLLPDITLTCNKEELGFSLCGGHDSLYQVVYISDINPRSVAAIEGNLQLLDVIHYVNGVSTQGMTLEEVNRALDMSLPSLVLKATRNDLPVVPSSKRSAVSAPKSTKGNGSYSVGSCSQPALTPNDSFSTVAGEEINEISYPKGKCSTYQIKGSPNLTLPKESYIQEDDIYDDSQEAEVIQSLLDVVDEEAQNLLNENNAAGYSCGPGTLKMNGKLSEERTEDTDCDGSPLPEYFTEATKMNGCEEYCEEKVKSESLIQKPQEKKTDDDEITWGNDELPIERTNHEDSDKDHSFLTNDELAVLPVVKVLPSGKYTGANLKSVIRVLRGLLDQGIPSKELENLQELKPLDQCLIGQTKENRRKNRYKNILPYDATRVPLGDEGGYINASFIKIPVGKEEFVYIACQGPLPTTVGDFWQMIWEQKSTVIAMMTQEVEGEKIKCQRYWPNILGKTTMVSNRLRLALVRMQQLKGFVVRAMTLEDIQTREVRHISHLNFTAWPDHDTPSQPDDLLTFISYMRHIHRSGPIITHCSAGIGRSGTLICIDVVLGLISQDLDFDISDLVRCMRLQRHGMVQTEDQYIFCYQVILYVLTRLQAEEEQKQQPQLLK

SMILES: CC(=O)N1C[C@@H](O)C[C@H]1C(=O)N[C@@H](CC(C)C)C(=O)N[C@H](C(=O)O)C(C)C
inhibition [1]: 9.6%

SMILES: CC(=O)N1C[C@H](O)C[C@H]1C(=O)N[C@@H](CC(C)C)C(=O)N[C@H](C(=O)O)C(C)C
inhibition [1]: 2.4%

SMILES: CC(=O)N[C@@H](CO)C(=O)N[C@@H](CC(C)C)C(=O)N[C@H](C(=O)Oc1nn[nH]n1)C(C)C
inhibition [3]: 14.4%

SMILES: CC(=O)N[C@@H](CO)C(=O)N[C@@H](Cc1ccc(Oc2ccc(OC(C)=O)cc2)cc1)C(=O)N[C@H](C(=O)O)C(C)C
inhibition [2]: 46.7%

SMILES: CC(C)C[C@H](NC(=O)[C@H](CO)NC(=O)C1CCCCC1)C(=O)N[C@H](C(=O)O)C(C)C
inhibition [5]: 16%

SMILES: CC(C)C[C@H](NC(=O)[C@H](CO)NC(=O)NC1CCCCC1)C(=O)N[C@H](C(=O)O)C(C)C
inhibition [5]: 29.1%

SMILES: CC(C)C[C@H](NC(=O)[C@H](CO)NC(=O)Nc1ccc(C(=O)[C@@H](N)CCC(=O)O)cc1)C(=O)N[C@H](C(=O)O)C(C)C
inhibition [5]: 66.6%

SMILES: CC(C)C[C@H](NC(=O)[C@H](CO)NC(=O)Nc1cccc(C(=O)[C@@H](N)CCC(=O)O)c1)C(=O)N[C@H](C(=O)O)C(C)C
inhibition [5]: 76.8%

SMILES: CC(C)C[C@H](NC(=O)[C@H](CO)NC(=O)Nc1ccccc1C(=O)[C@@H](N)CCC(=O)O)C(=O)N[C@H](C(=O)O)C(C)C
inhibition [5]: 47.8%

SMILES: CC[C@@H](C)[C@H](NC(=O)[C@H](CCC(=O)O)NC(C)=O)C(=O)N[C@@H](CCC(N)=O)C(=O)N[C@@H](CO)C(=O)N[C@@H](CC(C)C)C(=O)N[C@H](C(=O)O)C(C)C
inhibition [5]: 29.6%

SMILES: CC(=O)N[C@@H](COC(C)=O)C(=O)N[C@@H](CC(C)C)C(=O)N[C@H](C(=O)O)C(C)C (Ac-Ser(Ac)-Leu-Val-OH)
inhibition [4]: 47.9%

SMILES: COC(=O)[C@@H](NC(=O)[C@H](CC(C)C)NC(=O)[C@H](CO)NC(C)=O)C(C)C (Ac-Ser-Leu-Val-OMe)
inhibition [3]: -0.5%

SMILES: CC[C@H](NC(=O)[C@H](CC(C)C)NC(=O)[C@H](CO)NC(C)=O)C(=O)O (Ac-Ser-Leu-[Abu]-OH)
inhibition [1]: 18.7%

SMILES: CC(=O)N[C@@H](CO)C(=O)N[C@@H](CC(C)C)C(=O)N[C@H](C(=O)O)C1CCCCC1 (Ac-Ser-Leu-[Chg]-OH)
inhibition [1]: 7.7%

SMILES: CCC[C@H](NC(=O)[C@H](CC(C)C)NC(=O)[C@H](CO)NC(C)=O)C(=O)O (Ac-Ser-Leu-[Nva]-OH)
inhibition [1]: 16.6%

SMILES: CC(=O)N[C@@H](CO)C(=O)N[C@@H](CC(C)C)C(=O)N[C@H](C(=O)O)C(C)(C)C (Ac-Ser-Leu-[Tle]-OH)
inhibition [1]: 7.2%

SMILES: CC(=O)N[C@@H](CO)C(=O)N[C@@H](CC(C)C)C(=O)N[C@@H](CC(C)(C)C)C(=O)O (Ac-Ser-Leu-[tBuAla]-OH)
inhibition [1]: 10.1%

SMILES: CC(=O)N[C@@H](CO)C(=O)N(C)[C@@H](CC(C)C)C(=O)N[C@H](C(=O)O)C(C)C (Ac-Ser-[NMeL]-Val-OH)
inhibition [3]: 33.4%

SMILES: CC(=O)N(C)[C@@H](CO)C(=O)N[C@@H](CC(C)C)C(=O)N[C@H](C(=O)O)C(C)C (Ac-[NMeS]-Leu-Val-OH)
inhibition [3]: 20.6%

SMILES: CC(=O)N[C@@H](CC(C)C)[C@@H](O)CC(=O)N[C@@H](CC(C)C)C(=O)N[C@H](C(=O)O)C(C)C (Ac-[Sta]-Leu-Val-OH)
inhibition [1]: 9.9%

SMILES: CC(=O)N[C@@H](CCO)C(=O)N[C@@H](CC(C)C)C(=O)N[C@H](C(=O)O)C(C)C (Ac-[hSer]-Leu-Val-OH)
inhibition [1]: 13.3%

Continued, values first:

inhibition [2]: 13.6%
SMILES: CC(=O)N[C@@H](CO)C(=O)NCCC(=O)N[C@H](C(=O)O)C(C)C

inhibition [3]: -6.8%
SMILES: CC(=O)N[C@@H](CO)C(=O)N[C@@H](CC(C)C)C(=O)N[C@@H](C(=O)O)C(C)C

inhibition [2]: 31.1%
inhibition [1]: 44.3%
inhibition [4]: 87.6%
inhibition [3]: 101%
SMILES: CC(=O)N[C@@H](CO)C(=O)N[C@@H](CC(C)C)C(=O)N[C@H](C(=O)O)C(C)C

inhibition [2]: 4.9%
SMILES: CC(=O)N[C@@H](CO)C(=O)N[C@@H](CC(C)C)[C@@H](O)C(=O)N[C@H](C(=O)O)C(C)C

inhibition [3]: 1.2%
SMILES: CC(=O)N[C@@H](CO)C(=O)N[C@H](CC(C)C)C(=O)N[C@H](C(=O)O)C(C)C

inhibition [3]: 16.5%
SMILES: CC(=O)N[C@@H](CO)C(=O)Nc1ccc(C(=O)N[C@H](C(=O)O)C(C)C)cc1

inhibition [3]: 9.5%
SMILES: CC(=O)N[C@@H](CO)C(=O)Nc1cccc(C(=O)N[C@H](C(=O)O)C(C)C)c1

inhibition [3]: 59.2%
SMILES: CC(=O)N[C@H](CO)C(=O)N[C@@H](CC(C)C)C(=O)N[C@H](C(=O)O)C(C)C

inhibition [4]: 10.4%
SMILES: CC(=O)N[C@@H](COCc1ccccc1)C(=O)N[C@@H](CC(C)C)C(=O)N[C@H](C(=O)O)C(C)C (Ac-Ser(Bn)-Leu-Val-OH)

inhibition [4]: 36.2%
SMILES: CC(=O)N[C@@H](COC(=O)c1ccccc1)C(=O)N[C@@H](CC(C)C)C(=O)N[C@H](C(=O)O)C(C)C (Ac-Ser(Bz)-Leu-Val-OH)

inhibition [2]: 21.1%
SMILES: CC[C@H](NC(=O)[C@H](CO)NC(C)=O)C(=O)N[C@H](C(=O)O)C(C)C (Ac-Ser-[Abu]-Val-OH)

inhibition [3]: -4%
SMILES: CC(=O)N[C@@H](CO)C(=O)NC(C)(C)C(=O)N[C@H](C(=O)O)C(C)C (Ac-Ser-[Aib]-Val-OH)

inhibition [2]: 34.7%
SMILES: CC(=O)N[C@@H](CO)C(=O)N[C@H](C(=O)N[C@H](C(=O)O)C(C)C)C1CCCCC1 (Ac-Ser-[Chg]-Val-OH)

inhibition [2]: 6%
SMILES: CCC[C@H](NC(=O)[C@H](CO)NC(C)=O)C(=O)N[C@H](C(=O)O)C(C)C (Ac-Ser-[Nva]-Val-OH)

inhibition [2]: 18.5%
SMILES: CC(=O)N[C@@H](CO)C(=O)N[C@H](C(=O)N[C@H](C(=O)O)C(C)C)c1ccccc1 (Ac-Ser-[Phg]-Val-OH)

inhibition [2]: 54.6%
SMILES: CC(=O)N[C@@H](CO)C(=O)N[C@H](C(=O)N[C@H](C(=O)O)C(C)C)C(C)(C)C (Ac-Ser-[Tle]-Val-OH)

inhibition [5]: 28%
SMILES: CC(C)C[C@H](NC(=O)[C@H](CO)NC(=O)c1ccccc1)C(=O)N[C@H](C(=O)O)C(C)C (Bz-Ser-Leu-Val-OH)

inhibition [5]: 51.5%
SMILES: CC(C)C[C@H](NC(=O)[C@H](CO)NC(=O)Nc1ccccc1)C(=O)N[C@H](C(=O)O)C(C)C ({NHPh-CO}-Ser-Leu-Val-OH)
